DAX1 inh-1: blocks DAX1 repression of SF-1 activated StAR promoter | HEK293T StAR-luciferase reporter, SF-1/DAX-1 repression relief | inhibition, % at 6.8 µM | actives 1.1% (n = 370,000);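 active = inhibition above the mean over all tested compounds plus 3 SD, cut at about 3.6% in these data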;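 note: 0% = DAX-1 cells with DMSO and 100% = cells lacking DAX-1 with DMSO; higher inhibition means more luminescence from relief of DAX-1 repression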
JMJD2C inh: human JMJD2C demethylase inhibition; Q9H3R0; GST-JMJD2C(1-420) H3K9me3 demethylation, DELFIA europium; inhibition, % at 2.35 µM; actives 0.069% (n = 330,000); AID 2099;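 active = more than half of a compound's replicate wells show inhibition beyond 50%, single wells judged on their own value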;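 note: signal counts dimethyl H3K9 product captured on neutravidin plate; 0% = median of DMSO wells and 100% = 0.3 times that DMSO median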
NR2E3 ag-1: agonists of human NR2E3 nuclear receptor. Q9Y5X4. inhibition of corepressor binding, % at 3.98 µM. CHO-S Gal4-NCOR/VP16-NR2E3 two-hybrid, luciferase. actives 0.35% (n = 360,000);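 active = inhibition above the mean of all tested compounds plus 3 SD, cut at about 70% in these data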;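 note: 0% = DMSO with NR2E3 transfected cells and 100% = cells lacking NR2E3 construct; higher means lower luciferase signal from less NR2E3 corepressor binding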
NR2E3 ag-2: activates human photoreceptor nuclear receptor NR2E3; Q9Y5X4; GST-NR2E3/biotin-RetCOR TR-FRET, 1536-well; inhibition of corepressor binding, % at 4.78 µM; actives 0.12% (n = 320,000); AID 2300;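 active = percent inhibition above the cutoff of mean plus 3 SD of all tested compounds, set per screening campaign, cut at about 20% in these data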;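 note: 0% = DMSO wells and 100% = biotin wells as full block of FRET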
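Format: 1536-well format; test system: GST-NR2E3 and biotin-RetCOR proteins; read-out basis: percent inhibition of TR-FRET ratio; timing: 5 h incubation at 4 °C; detection: time-resolved FRET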
DAX1 inh-2: inhibitors of human orphan nuclear receptor DAX1 (NR0B1) | HEK293 Gal4-DAX1 luciferase reporter, luminescence | inhibition, % at 6.75 µM | actives 0.99% (n = 340,000);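 active = inhibition above the mean over all tested compounds plus 3 SD, cut at about 4.2% in these data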;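 note: 0% = DAX1-transfected cells with DMSO and 100% = empty-vector control cells with DMSO; inhibition shows as a rise in luminescence from relieved DAX1 repression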
Target sequence (P51843 207-470 limits assumed): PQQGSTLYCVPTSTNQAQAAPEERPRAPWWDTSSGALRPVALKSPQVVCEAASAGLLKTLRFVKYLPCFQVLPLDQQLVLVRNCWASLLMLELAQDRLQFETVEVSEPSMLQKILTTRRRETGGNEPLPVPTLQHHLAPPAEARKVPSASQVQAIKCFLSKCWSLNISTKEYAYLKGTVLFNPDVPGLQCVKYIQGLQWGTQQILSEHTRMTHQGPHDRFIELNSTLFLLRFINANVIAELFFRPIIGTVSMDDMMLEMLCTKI
SMARCA2 act: increases SMARCA2 function in MMTV reporter cells | MG213 cells, MMTV-luciferase reporter, dexamethasone, overnight | activation, % at 9.1 µM | actives 1% (n = 370,000); in the data active = activation above about 7.8%;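 note: 0% = vehicle wells and 100% = reference activator wells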
NR2E3 ag confirm: NR2E3 agonism confirmed in two-hybrid assay; CHO-S mammalian two-hybrid NR2E3-NCOR, luciferase luminescence; inhibition, % at 3.98 µM; actives 51% (n = 2,300); shares compounds with NR2E3 ag-1;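 active = average inhibition above a cutoff equal to the mean inhibition of all tested compounds plus one SD, cut at about 70% in these data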;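 note: 0% = DMSO in NR2E3 cells and 100% = DMSO in cells lacking NR2E3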
GAL4-VP16 luc: GAL4-VP16 reporter inhibition in NR2E3 agonist counterscreen. CHO-S GAL4-VP16 luciferase reporter, luminescence. shares compounds with NR2E3 ag-1. actives 29% (n = 2,300). inhibition, % at 3.98 µM;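 active = mean inhibition above a cutoff equal to the average over all tested compounds plus one standard deviation, cut at about 70% in these data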;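 note: luciferase from a UAS reporter driven by GAL4-VP16 transactivation; 0% = DMSO with VP16-transfected cells and 100% = DMSO with cells lacking VP16; higher means less reporter light so more repression of VP16 activity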
The depositor's hits bear a star; . = no result given. Rows were chosen to be rich in hits. Some 3.2% of all compounds tested hit in one or more screens of this group.

SMILES	DAX1 inh-1	JMJD2C inh	NR2E3 ag-1	NR2E3 ag-2	DAX1 inh-2	SMARCA2 act	NR2E3 ag confirm	GAL4-VP16 luc
Cc1c(C)c2cccnc2c2ncccc12	.	1	79*	0	-3	.	39	9
Cc1cc(C(=O)COc2cccnc2[N+](=O)[O-])c(C)n1-c1ccccc1F	-2	3	50	-3	-3	-6	58	35
COc1cccc(C(C)(O)c2nc(-c3ccc(N(C)C)cc3)cs2)c1 (stereo not given)	-4	.	73*	.	.	-6	83*	60
Cn1nnnc1Sc1ncnc2scc(-c3ccccc3)c12	-2	1	63	0	-2	-5	-18	10
C=Cc1ccc(Cn2nc(-c3ccc(C)cc3)ccc2=O)cc1	0	4	50	-6	-2	-1	87*	72*
O=[N+]([O-])c1ccc(Oc2ccc(S(=O)(=O)Nc3ccccc3)cc2)cc1	.	18	58	0	-3	.	99*	79*
Cc1ccc(NC(=O)CSc2nnnn2-c2ccc3c(c2)OCO3)cc1C	1	1	91*	2	1	-4	100*	1
Cc1cccc2c1N(CCOc1ccccc1Cl)C(=O)C2=O	-1	8	-26	-1	1	0	.	.
Cc1cc(/C(N)=N/OC(=O)c2ccc(Cl)cc2)no1	2	9	-143	3	.	4	.	.
COc1ccc(Sc2nc(-c3ccccn3)ncc2OC)cc1	-3	-6	92*	0	-2	-5	42	9
Cc1ccc(C(=O)Nc2cccc(-c3cnc4ccccc4n3)c2)cc1	1	-5	-29	5	0	2	.	.
CCOc1ccc(-c2nc(CSCC(=O)NCc3ccco3)c(C)o2)cc1	-1	-5	100*	-1	-2	-7	93*	95*
O=C(O)c1ccc(COc2ccc(CO)cc2Cl)cc1	2	3	-57	2	1	3	.	.
Cc1ccc(O)c(NC(=O)c2onc(C)c2Cl)c1	0	3	-39	7	3	4	.	.
N#C/C(=N\Nc1ccc(Cl)cc1)C(=O)c1ccccc1	-2	12	99*	3	-2	-7	100*	91*
COc1ccc(NC(=O)Cn2cc(C(C)=O)c3ccccc32)cc1	-2	-1	49	-1	-4	-5	57	56
C=Cc1ccc(C(=O)N(Cc2ccc(F)cc2)C(C(=O)N(C)C2CCCC2)c2ccc(OC)c(OC)c2)cc1 (stereo not given)	-1	.	.	.	.	-3	.	.
COC(=O)N1CCCC1c1cccc2[nH]cc(C)c12 (stereo not given)	1	.	.	.	.	-5	.	.
COc1ccc(-n2cccc2C=O)cc1	0	2	-6	0	-1	0	.	.
CCOc1ccc(NS(=O)(=O)c2ccc3c(c2)N(C(C)=O)CCS3)cc1	0	1	55	3	0	-5	7	13
CC(C)CN1C(=O)C[C@@]2(C(=O)N(C)c3ccc(NS(=O)(=O)c4ccc(F)cc4)cc32)C1c1ccccc1 (stereo not given in full)	1	.	.	.	.	-3	.	.
CC(=O)N1CCN(C(=O)c2ccc(Cl)c(S(=O)(=O)N3CCCC3)c2)CC1	1	2	32	.	0	-6	.	.
c1ccc(-c2nc(NCC3CCCO3)c3ccccc3n2)nc1 (stereo not given)	-3	-3	89*	0	0	-1	-8	2
CN(C)CC(=O)N[C@H]1C[C@@H]2O[C@@H](CO)CC[C@@H]2O[C@@H]1CCc1ccc(-c2ccc(F)cc2)cc1	-1	.	.	.	.	-1	.	.
CC(C)COc1ccc(S(=O)(=O)NNC(=O)c2cc3ccccc3o2)cc1	1	-5	75*	0	3	-4	76*	68
Cc1nn(CC(=O)NCc2ccccc2Cl)c(C)c1[N+](=O)[O-]	1	3	-9	1	0	0	.	.
